High-throughput results as filed in PubChem.
The full list was thinned out, with hits kept by preference.
hiPSC survival = enhancers of human iPSC single-cell survival; survival enhancement, % at 20 µM; AID 602274; actives 0.044% (n = 360,000); hiPSC single-cell survival, ATPlite luminescence; 100% = ROCK inhibitor wells, 0% = DMSO; in the data active = survival enhancement above about 18%;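 note: cells exposed to compounds for 16 hours before the ATP read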
XBP1 UPR activ = activators of adaptive arm of unfolded protein response (XBP1); activation, % at 20 µM; actives 0.33% (n = 330,000); CHO-XBP1 luciferase reporter, IRE1-XBP1 UPR activation, luminescence; percent of tunicamycin response, DMSO as zero;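 active = versus positive control, 20 µM dose yields 30% or more activation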;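 note: 100% = tunicamycin at 10 µg/mL and 0% = DMSO only wells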
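Test system: CHO-XBP1 luciferase reporter cells | Buffer or medium: Serum-containing F12 medium, 10% FBS | Schedule: 6 h compound exposure at 37 °C, 5% CO2 | Detection: Steady-Glo luciferase glow luminescence, 10 min after reagent addition | Read-out basis: Activation, % of tunicamycin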
Cardio protect = protects H9c2 cardiomyocytes from peroxide injury. H2O2 injury protection, ATPLite, 2 h. protection from H2O2 cell death, % at 20 µM. actives 0.63% (n = 360,000);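 active = compounds giving at least 50% protection of heart cells from peroxide-induced death in the single-dose screen, raw or plate-pattern-corrected value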;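 note: 0% = DMSO wells with peroxide and 100% = DMSO wells without peroxide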
CHOP inh = inhibitors of CHOP induction in ER stress response; inhibition, % at 10 µM; CHO-K1 CHOP-promoter luciferase, tunicamycin-induced, 15-18 h; actives 3.8% (n = 220,000);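 active = compounds that reduced the stress-induced luciferase reporter signal by more than about 70% of percent inhibition, limit read from the data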;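 note: 0% = tunicamycin plus vehicle and 100% = wells without tunicamycin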
CHOP UPR activ = activators of apoptotic arm of unfolded protein response (CHOP). activation, % at 10 µM. actives 0.34% (n = 330,000). CHO-CHOP luciferase reporter, UPR activation, luminescence; percent of tunicamycin response over DMSO baseline;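 active = at 10 µM dose, activation of 40% or more, normalized to positive control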;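 note: 100% = tunicamycin at 10 µg/mL and 0% = DMSO alone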
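Test system: CHO CHOP reporter cells. Input: 500 CHO-CHOP cells per well. Medium: F12 with 10% FBS. Technique: luciferase luminescence. Measure: percent activation relative to tunicamycin control. Dosing: 10 µM compound, 0.5% DMSO. Timing: 16-18 h cell attachment, then 6 h compound exposure, 37 °C.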
CHOP confirm = confirmation of CHOP induction inhibitors | shares compounds with CHOP inh | CHO-CHOP promoter luciferase reporter, tunicamycin-induced, luminescence | inhibition, % at 10 µM | actives 45% (n = 2,100);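 active = mean of three repeat readings of reporter signal inhibition above a set limit, cut at about 70% in these data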;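 note: 0% = tunicamycin plus vehicle and 100% = wells lacking tunicamycin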
* hit, by the source's call.

Screening O=C(N/N=C/c1cccc2ccccc12)c1n[nH]c2c1CCCC2 returned hiPSC survival -1.0, XBP1 UPR activ 3.8, Cardio protect -6.2, CHOP inh 100.7*, CHOP UPR activ 2.1 and CHOP confirm 8.7.
COc1ccc(Cl)cc1C(Nc1cccnc1)c1ccc2cccnc2c1O (stereo not given) was read as hiPSC survival -0.4, XBP1 UPR activ -0.1, Cardio protect 45.2, CHOP inh 16.8 and CHOP UPR activ -0.6.
Screening Oc1ccccc1-n1c(-c2ccccc2)ccc1-c1ccccc1 returned hiPSC survival -0.5, XBP1 UPR activ 3.5, Cardio protect -14.9, CHOP inh 104.5*, CHOP UPR activ 0.7 and CHOP confirm 118.6*.
`c1ccc(CNc2nc(-c3ccccc3)nc3ccccc23)cc1` gave hiPSC survival 0.1, XBP1 UPR activ 0.3, Cardio protect -5.7 and CHOP UPR activ -0.3.
COc1ccc(NS(=O)(=O)c2ccc3oc(SCc4ccc(F)cc4)nc3c2)cc1 was read as hiPSC survival -0.2, XBP1 UPR activ 0.1, Cardio protect -15.5, CHOP inh 96.3*, CHOP UPR activ -1.0 and CHOP confirm 57.8.
COc1ccc2[nH]c3c(=O)n(/N=C/[C@H]4C(C)C=C(C)CC4C)c(=O)[nH]c3c2c1 (stereo not given in full) was read as hiPSC survival 1.1, XBP1 UPR activ 0.7, Cardio protect 5.3, CHOP inh 108.9*, CHOP UPR activ 1.9 and CHOP confirm 16.4.
`Cn1ccn(CCCCCCn2ccn(C)c2=S)c1=S` gave hiPSC survival 5.5 and Cardio protect -4.1.
O=c1c2c([N+](=O)[O-])cc([N+](=O)[O-])cc2sn1-c1ccc(Br)cc1 was read as hiPSC survival -0.3, XBP1 UPR activ -0.6, Cardio protect -2.1, CHOP inh 96.6*, CHOP UPR activ 1.7 and CHOP confirm 12.3.
Screening CC(C)Cn1c(=O)[nH]c(=O)c2c(C(F)(F)F)cc(-c3ccccc3)nc21 returned hiPSC survival 1.1, XBP1 UPR activ 16.0, Cardio protect -0.6, CHOP inh 99.5*, CHOP UPR activ 1.4 and CHOP confirm 100.3*.
`CCCc1nc2oc(C(=O)c3ccccc3)c(N)c2c2c1COC(C)(C)C2` gave hiPSC survival 8.2, XBP1 UPR activ 4.9, Cardio protect -7.5, CHOP inh 109.9*, CHOP UPR activ -3.7 and CHOP confirm 97.3*.
O=C(Nc1nc2ccccc2s1)C1CC(=O)N(c2ccc(Br)cc2)C1 (stereo not given) was read as hiPSC survival -0.2, XBP1 UPR activ -2.1, Cardio protect -12.0, CHOP inh 96.2*, CHOP UPR activ -1.3 and CHOP confirm 12.8.
For Cn1c(NCc2cccnc2)nc2cc(-c3cccc(C(=O)NCCO)c3)sc2c1=O the results were hiPSC survival -2.4 and Cardio protect 7.6.
CCCCCCn1c(N2CCC(C)CC2)nc2c1c(=O)[nH]c(=O)n2C was read as hiPSC survival 1.1, XBP1 UPR activ 8.6, Cardio protect -5.7, CHOP inh 100.1*, CHOP UPR activ -1.3 and CHOP confirm 104.7*.
`CN(C)c1ccc(CNC(=O)C2(C)Cc3c(-c4cccc(C(F)(F)F)c4)ccnc3O2)cc1` (stereo not given) gave hiPSC survival 0.8 and Cardio protect -0.9.
`CNS(=O)(=O)c1ccc(CNC[C@H]2O[C@@H](n3cnc4c(=O)[nH]c(N)nc43)[C@H](O)[C@@H]2O)cc1` gave hiPSC survival -1.6 and Cardio protect -3.1.
For CCCCNc1c(-c2ccc(F)cc2)nc2nc(C)cc(C)n12 the results were hiPSC survival 0.4.
Screening C=CCSc1nc2ccccc2n1C(=O)/C=C/c1cc(OC)c(OC)c(OC)c1 returned hiPSC survival -2.6, XBP1 UPR activ -3.9, Cardio protect 3.1, CHOP inh 111.0*, CHOP UPR activ -1.1 and CHOP confirm 109.1*.
For CCc1ccc(OCC(=O)NC(NC(=S)Nc2ccccc2)C(Cl)(Cl)Cl)cc1 (stereo not given) the results were hiPSC survival -2.5, XBP1 UPR activ 0.3, Cardio protect -20.7, CHOP inh 105.1*, CHOP UPR activ 4.1 and CHOP confirm 104.7*.
For CC(C)Oc1cccc(C2NC(=O)c3ccccc3O2)c1 (stereo not given) the results were hiPSC survival 0.5, XBP1 UPR activ 1.9, Cardio protect 1.0 and CHOP UPR activ 5.9.
Screening Cc1[nH]n2c(=O)c3c(nc2c1-c1ccccc1)CCC3 returned hiPSC survival 4.0, XBP1 UPR activ -2.5, Cardio protect 4.0, CHOP inh 13.6 and CHOP UPR activ -2.8.
Screening Cc1cc(C)c(C(=O)OCC(=O)Nc2cccc(S(=O)(=O)N3CCCCC3)c2)c(C)c1 returned hiPSC survival 0.0, XBP1 UPR activ -1.3, Cardio protect -12.9 and CHOP UPR activ 2.5.
Screening CCCc1nc(SCC(=O)Nc2nnc(CC)s2)c2c(C)c(C)sc2n1 returned hiPSC survival -1.6, XBP1 UPR activ -2.9, Cardio protect -20.6, CHOP inh 47.1 and CHOP UPR activ -0.7.
Screening COc1cccc(S(=O)(=O)N(C)C[C@@H]2OCc3cnnn3CCCC(=O)N([C@@H](C)CO)C[C@H]2C)c1 returned hiPSC survival 2.9 and Cardio protect 2.6.
`CC1(C(=O)NCc2ccc3c(c2)OCO3)CCN1Cc1csc2ccccc12` (stereo not given) gave hiPSC survival -1.4 and Cardio protect 4.7.
Clc1nc(-c2ccccc2)cc(-c2ccc(Br)cc2)n1 was read as hiPSC survival 1.0, XBP1 UPR activ 3.9, Cardio protect -2.8 and CHOP UPR activ 0.7.
`CC1(C)CCCN(Cc2c(O)ccc3c(=O)c(-c4nc5ccccc5s4)c(N)oc23)C1` gave hiPSC survival -0.1, XBP1 UPR activ -0.6, Cardio protect 9.1, CHOP inh 104.0*, CHOP UPR activ 4.8 and CHOP confirm 2.1.
Screening CCN(CC)S(=O)(=O)c1cccc(NC(=O)CN2C(=O)NC3(CCOc4ccccc43)C2=O)c1 (stereo not given) returned hiPSC survival -0.1, XBP1 UPR activ -2.0, Cardio protect 6.7 and CHOP UPR activ 0.7.
For CCC(=O)n1nc(-c2ccc(Cl)cc2)nc1SC the results were hiPSC survival -2.7, XBP1 UPR activ 3.5, Cardio protect 10.2, CHOP inh 18.6 and CHOP UPR activ 6.1.
